From PubChem
INS promoter act: TRM-6 insulin promoter activation. actives 0.81% (n = 130,000). activation, % at 2 µM. TRM-6 cells (human fetal islet line), insulin promoter eGFP reporter, imaging; plate-scaled: unstimulated 0, stimulated control 100;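 active = activation at 2 µM above a set limit, confirmed on inspection of the cell images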;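 also: share of cells whose green reporter signal exceeds an intensity cutoff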
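System – TRM-6 insulin promoter–eGFP reporter cells · Probe or stimulus – 0.75 µM tamoxifen as reporter inducer · Dosing – single-point 2 µM compound dose · Incubation – tamoxifen pre-incubation 15 h overnight, then compound exposure 48 h at 37 °C · Measured by – fixed-cell fluorescence microscopy, eGFP plus Hoechst · Evaluation – percent GFP-positive cells normalized to per-plate controls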
Numbers stand for hits. This excerpt belongs to a sample that is enriched for hits.

How did COc1ccc(/C=C/c2ccc(=O)n(Cc3ccccc3)n2)cc1 do in these assays?
INS promoter act: inactive

What do the screens show for `CC1(C)CN(c2ccccc2)N(Cc2ccc(F)cc2)C1=O`?
INS promoter act: inactive

Results for Cc1cccc(CSCCNC(=O)c2ccc(CN3CCOCC3)cc2)c1 ?
INS promoter act: inactive

What do the screens show for `CCOc1ccc(NC(=O)c2cccc(OC(=S)N3CCOCC3)c2)cc1`?
INS promoter act: inactive

How did O=C(NC1CCCc2ccccc21)C1CCN(S(=O)(=O)c2cnc[nH]2)CC1 (centres undefined) do in these assays?
INS promoter act: inactive

How did COc1cc(C(=O)Nc2ccccn2)cc(OC)c1OC do in these assays?
INS promoter act: inactive

What do the screens show for `O=C(CCNC(=O)c1ccco1)Nc1ccc(N2CCOCC2)cc1`?
INS promoter act: inactive

How did CCOC(=O)N1CCC(NC(=O)Cc2ccc(-n3c(=O)[nH]c4ccccc4c3=O)cc2)CC1 do in these assays?
INS promoter act: 500

Results for CN(C)c1cc[n+](CC(=O)Nc2ccc(Oc3ccccc3)cc2)cc1 ?
INS promoter act: inactive

How did CCc1ccc(NC(=S)N2CCCCCCC2)cc1 do in these assays?
INS promoter act: inactive

What do the screens show for `CCOC(=O)c1ccc(S(=O)(=O)N2CCN(C(=O)c3nn(C)c(=O)c4ccccc34)CC2)cc1`?
INS promoter act: inactive

How did O=C(C1CC1)N(CCN(Cc1ccccc1)C(=O)C1CC1)Cc1ccccc1 do in these assays?
INS promoter act: 250

What do the screens show for `O=[N+]([O-])c1ccccc1S(=O)(=O)N1CCN(Cc2ccc3c(c2)OCO3)CC1`?
INS promoter act: inactive

How did COC(=O)c1ccc(C(=O)OC)c(NC(=O)COC(=O)C2CC2C)c1 (centres undefined) do in these assays?
INS promoter act: inactive

What do the screens show for `Cn1nnc2cc(C(=O)NCc3ccco3)ccc21`?
INS promoter act: inactive

How did CC(=O)c1cn(CC(=O)NCc2cccnc2)c2ccccc12 do in these assays?
INS promoter act: inactive

How did Cc1noc(C)c1COc1ccc(C(=O)OCC(=O)NC2CCCCC2C)cc1 (centres undefined) do in these assays?
INS promoter act: inactive

What do the screens show for `O=C1c2ccccc2C(=O)N1CCCc1c[nH]c2ccc(Cl)cc12`?
INS promoter act: inactive

Results for COc1ccc(C2C(C(C)=O)=C(Nc3ccccc3)CC(C)(O)C2C(C)=O)cc1OC (centres undefined) ?
INS promoter act: inactive

Results for Cc1c(O)cc2n(c1=O)-c1ccccc1C2(C)C ?
INS promoter act: inactive

What do the screens show for `O=S(=O)(NC1=NCCC1)c1cccc(NC(=S)NCCc2ccccc2)c1`?
INS promoter act: inactive

Results for Cc1noc(NS(=O)(=O)c2ccc(NC(=O)CSc3n[nH]c(-c4ccccc4)n3)cc2)c1C ?
INS promoter act: 154.5

Results for COc1ccc(NC(=O)C(Sc2nnc3ccccn23)c2ccccc2)cc1Cl (centres undefined) ?
INS promoter act: inactive

How did Cc1cccc(NC(=O)CN2NS(=O)(=O)c3ccccc3C2=O)c1 do in these assays?
INS promoter act: inactive

What do the screens show for `O=C(CNC(=O)c1ccc(S(=O)(=O)N2CCCC2)cc1)N/N=C/c1c(Cl)cccc1Cl`?
INS promoter act: inactive

What do the screens show for `COc1cccc(CNC(=O)C2CCN(S(=O)(=O)N3CCC4(CC3)OCCO4)CC2)c1`?
INS promoter act: inactive

Results for O=CNc1ccc(S(=O)(=O)NCc2ccccc2)cc1 ?
INS promoter act: inactive

How did O=C(CN1C(=O)S/C(=C/C=C/c2ccccc2)C1=O)Nc1ccc(C(=O)O)cc1 do in these assays?
INS promoter act: 550

What do the screens show for `COc1ccc(OCC(=O)N2N=C(C(F)F)CC2(O)C(F)F)cc1` (centres undefined)?
INS promoter act: inactive

How did Cc1ccc(S(=O)(=O)NC2=NCN(C3CCCCC3)CN2)cc1 do in these assays?
INS promoter act: 125.0

Results for COc1ccc(NC(=O)CC2C(=O)N(Cc3ccccc3)C(=S)N2CCN2CCOCC2)cc1 (centres undefined) ?
INS promoter act: 333.3

How did O=C(c1ccccc1)N1CCc2ccccc21 do in these assays?
INS promoter act: inactive

How did Fc1cc(F)cc(NC(=S)Nc2ccccc2N2CCOCC2)c1 do in these assays?
INS promoter act: inactive

What do the screens show for `CCOc1ccc(N2C(=O)CC(n3ccc(C)n3)C2=O)cc1` (centres undefined)?
INS promoter act: inactive

Results for CCOc1cc(/C=C(/C#N)c2ccc(F)cc2)ccc1OCc1ccc(C(=O)O)o1 ?
INS promoter act: inactive

How did CCN(CC)c1nc(C)nc2c1cnn2CCc1ccccc1 do in these assays?
INS promoter act: inactive

What do the screens show for `ClCC1NCC(c2ccccc2Cl)c2c1[nH]c1ccccc21` (centres undefined)?
INS promoter act: 586

How did COC(=O)CCN(C(=O)c1ccc(C)c([N+](=O)[O-])c1)c1ccccn1 do in these assays?
INS promoter act: active

How did CCOC(=O)CC(C)(C)/C(C)=N/Nc1ccc([N+](=O)[O-])cc1[N+](=O)[O-] do in these assays?
INS promoter act: inactive

Results for O=c1ccccn1CCOc1ccccc1Cl ?
INS promoter act: inactive

What do the screens show for `C=CCc1c(OC)ccc2ccc(=O)oc12`?
INS promoter act: inactive

Results for Cc1cc(-n2c(C)cc(C(=S)N3CCOCC3)c2C)ccc1Br ?
INS promoter act: inactive
